What was measured:
Rattus norvegicus [1] = test: In vivo percentage efficacy, measured as ability to decrease blood glucose percentage after 11.25 days.; assay type: functional; parameters: concentration or dose not given beside the values
Procedure, shortened: (§1)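 Rats (250-300 g) on high-fat purified diet, made diabetic by 40 mg/kg streptozotocin iv (tail vein) 3 days into diet. Selected by glucose criteria, including an oral glucose load (1.35 g/kg dextrose) after an 18 h fast. Dosed orally once daily at 70 µmol/kg in CMC for 11 days. Blood glucose taken 6 h post-dose (food removed). % efficacy: 100% = normalization to 60 mg/dL.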

[2] = AUC was measured from the graph plotted against blood plasma concentration and time at the dose of 300 uMol/kg,; assay type: ADME
Rattus norvegicus [3] = test: Ketone levels were determined in an acute in vivo study for inhibition of gluconeogenesis in normal male Sprague-Dawley rats; assay type: functional; parameters: concentration or dose not given beside the values
Procedure, shortened: (§2)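 Normal male Sprague-Dawley rats (200-300 g) fasted 18 h; five per group given compound by oral gavage at 100 µmol/kg in carboxymethylcellulose vehicle or vehicle alone. At 3 h, cardiac-puncture blood under brief CO₂ anesthesia; serum β-hydroxybutyrate (ketones) and glucose expressed as % of control; Student's t-test.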

Rattus norvegicus [4] = test: In vivo percentage efficacy, measured as ability to decrease blood glucose percentage after 8.25 days; assay type: functional; parameters: concentration or dose not given beside the values; procedure, shortened: as §1
Rattus norvegicus [5] = test: Glucose levels were determined in an acute in vivo study for inhibition of gluconeogenesis in normal male Sprague-Dawley rats; assay type: functional; parameters: concentration or dose not given beside the values; procedure, shortened: as §2
[6] = AUC was measured from the graph plotted against blood plasma concentration and time at the dose of 300 uMol/kg; assay type: ADME, cell-free
Rattus norvegicus [7] = test: Testes weight (treated)/body weight(treated)]/[testes weight(control)/body weight(control)] x 100 at a dose of 350 umol/kg/day; assay type: functional
Rattus norvegicus [8] = test: In vivo percentage efficacy was measured as ability to decrease blood glucose percentage after 11.25 days in rats; assay type: functional; procedure, shortened: as §1
Rattus norvegicus [9] = test: In vivo percentage efficacy, measured as ability to decrease blood glucose percentage after 8.25 days in rats; assay type: functional; parameters: concentration or dose not given beside the values; procedure, shortened: as §1
[10] = AUC was measured from the graph plotted against blood plasma concentration and time at the dose of 150 uMol/kg,; assay type: ADME
Rattus norvegicus [11] = test: Testes weight (treated)/body weight(treated)]/[testes weight(control)/body weight(control)] x 100 at a dose of 700 umol/kg/day; assay type: functional
[12] = AUC was measured from the graph plotted against blood plasma concentration and time at the dose of 700 uMol/kg,; assay type: ADME
Rattus norvegicus [13] = test: Testes weight (treated)/body weight(treated)]/[testes weight(control)/body weight(control)] x 100 at a dose of 700 uM/kg/day; assay type: functional
[14] = AUC was measured from the graph plotted against blood plasma concentration and time at the dose of 150 uMol/kg

Row | Structure (SMILES) | Efficacy (Rattus norvegicus [1]) [%] | AUC [2] [µg·h/mL] | Serum ketone level, % of control (Rattus norvegicus [3]) [%] | Control (Rattus norvegicus [5]) [%] | Efficacy (Rattus norvegicus [9]) [%] | also measured
1 | COC(c1ccc(C(=O)O)cc1)C(C)(C)C (centres undefined) | <59 | 1020 | <17 | <81 | – | Efficacy (Rattus norvegicus [4]): <23%
2 | CC(C)(C)C(=O)c1ccc(C(=O)N(C(=O)c2ccc(C(=O)C(C)(C)C)cc2)C(=O)c2cccnc2)cc1 | <74 | – | <46 | 95 | – | AUC [6]: 64 µg·h/mL; Efficacy (Rattus norvegicus [4]): <73%; Control (Rattus norvegicus [7]): 95%
3 | CC(C)(C)[C@@H](O)c1ccc(C(=O)O)cc1 | – | – | <23 | <42 | <64 | Efficacy (Rattus norvegicus [8]): <63%; Control (Rattus norvegicus [7]): <59%
4 | CC(C)(C)C(=O)c1ccc(C2=NCCO2)cc1 | – | 886 | <20 | <74 | – | –
5 | CC(C)(C)C(=O)c1ccc(C(=O)O/C(=N\OCC(=O)O)c2ccc(C(=O)C(C)(C)C)cc2)cc1 | <102 | 2030 | <19 | <63 | <90 | AUC [10]: 1000 µg·h/mL
6 | CC(C)(C)C(=O)c1ccc(C(=O)O)cc1 | – | – | – | – | – | Control (Rattus norvegicus [11]): <47%
7 | CC(C)(C)C(=O)c1ccc(C(=O)O/C(=N\OCCCC(=O)O)c2ccc(C(=O)C(C)(C)C)cc2)cc1 | – | 1630 | <15 | <70 | – | –
8 | C=CCO/N=C(\OC(=O)c1ccc(C(=O)C(C)(C)C)cc1)c1ccc(C(=O)C(C)(C)C)cc1 | <85 | 158 | <43 | 105 | <53 | –
9 | CC1(C)COC(c2ccc(C(=O)O)cc2)(C(C)(C)C)OC1 | – | 263 | <18 | 105 | – | –
10 | CC(C)(C)[C@H](O)c1ccc(C(=O)O)cc1 | – | – | <80 | 94 | – | Control (Rattus norvegicus [7]): <62%
11 | CC(C)(C)C(=O)c1ccc(C(=O)O/C(=N\OCCO)c2ccc(C(=O)C(C)(C)C)cc2)cc1 | <92 | 565 | <15 | 98 | <92 | AUC [10]: 122 µg·h/mL
12 | CC(C)(C)C(=O)c1ccc(C(=O)NC(=O)c2ccc(F)cc2)cc1 | <54 | 588 | <13 | <65 | – | Control (Rattus norvegicus [11]): <63%; AUC [12]: 2570 µg·h/mL; Efficacy (Rattus norvegicus [4]): <57%
13 | CC(C)O/N=C(\OC(=O)c1ccc(C(=O)C(C)(C)C)cc1)c1ccc(C(=O)C(C)(C)C)cc1 | <98 | 155 | <41 | 94 | <80 | AUC [10]: 94 µg·h/mL
14 | CC(C)(C)C(=O)c1ccc(C(=O)N(CC(=O)O)C(=O)c2ccc(C(=O)C(C)(C)C)cc2)cc1 | <47 | 1080 | <6 | <56 | – | Efficacy (Rattus norvegicus [4]): <53%
15 | COCCO/N=C(\OC(=O)c1ccc(C(=O)C(C)(C)C)cc1)c1ccc(C(=O)C(C)(C)C)cc1 | <108 | 1850 | <19 | <49 | <109 | –
16 | CO/N=C(\OC(=O)c1ccc(C(=O)C(C)(C)C)cc1)c1ccc(C(=O)C(C)(C)C)cc1 | <59 | 85 | <30 | 98 | <64 | Control (Rattus norvegicus [13]): 96%; AUC [12]: 325 µg·h/mL
17 | CC(C)(C)C(=O)c1ccc(C2=N[C@@H](Cc3ccccc3)C(=O)O2)cc1 | – | 413 | <21 | <90 | – | –
18 | CO/N=C(\OC(=O)c1ccc([C@@H](O)C(C)(C)C)cc1)c1ccc([C@H](O)C(C)(C)C)cc1 (relative stereo) | – | 2370 | <17 | <61 | – | –
19 | C=CCOC(c1ccc(C(=O)O)cc1)C(C)(C)C (centres undefined) | – | – | <29 | 107 | – | AUC [6]: 941 µg·h/mL
20 | CC(C)(C)C(=O)c1ccc(C(=O)N[C@@H](Cc2ccccc2)C(=O)O)cc1 | – | 964 | <4 | – | – | AUC [12]: 2930 µg·h/mL
21 | CC(C)(C)C1(c2ccc(C(=O)O)cc2)OCCCO1 | <65 | 1400 | <15 | 111 | – | Efficacy (Rattus norvegicus [4]): <41%
22 | CC(C)(C)C(O)c1ccc(C(=O)O)cc1 (centres undefined) | – | – | – | <50 | – | Control (Rattus norvegicus [7]): <74%
23 | CC(C)(C)C(=O)c1ccc(C(=O)NC(=O)c2ccc(C(=O)C(C)(C)C)cc2)cc1 | – | 122 | <21 | 92 | – | Control (Rattus norvegicus [11]): 101%; AUC [12]: 2670 µg·h/mL
24 | Cc1ccc(C2(C(C)(C)C)OCCO2)cc1 | <64 | – | <12 | <58 | – | Control (Rattus norvegicus [11]): <52%; AUC [14]: 1510 µg·h/mL; AUC [12]: 3560 µg·h/mL; Efficacy (Rattus norvegicus [4]): <52%
25 | CC(C)(C)C(=O)c1ccc(C(N)=O)cc1 | – | – | – | – | – | Control (Rattus norvegicus [11]): <48%
26 | CC(C)(C)O/N=C(\OC(=O)c1ccc(C(=O)C(C)(C)C)cc1)c1ccc(C(=O)C(C)(C)C)cc1 | <98 | 55 | <50 | <70 | <80 | Control (Rattus norvegicus [13]): 102%

Reference: ChEMBL document CHEMBL1132198, “Hypoglycemic prodrugs of 4-(2,2-dimethyl-1-oxopropyl)benzoic acid” (J Med Chem, 1999)
